Test results: ChEMBL document CHEMBL1909532, “Comparative evaluation of two structurally related flavonoids, isoliquiritigenin and liquiritigenin, for their oral infection therapeutic potential” (J Nat Prod, 2011)
Values after ≈ are worked out from the molar mass of the structure shown. Active and inactive are the calls of the source. The rule behind the calls is not given here.

Tests used:
[1] = molecular target: T1, Collagenase (Porphyromonas gingivalis) (UniProt P33437); assay: Inhibition of Porphyromonas gingivalis ATCC 33277 collagenase assessed at 100 ug/ml after 4 hrs by fluorimetric analysis relative to control
T1 sequence (whole entry): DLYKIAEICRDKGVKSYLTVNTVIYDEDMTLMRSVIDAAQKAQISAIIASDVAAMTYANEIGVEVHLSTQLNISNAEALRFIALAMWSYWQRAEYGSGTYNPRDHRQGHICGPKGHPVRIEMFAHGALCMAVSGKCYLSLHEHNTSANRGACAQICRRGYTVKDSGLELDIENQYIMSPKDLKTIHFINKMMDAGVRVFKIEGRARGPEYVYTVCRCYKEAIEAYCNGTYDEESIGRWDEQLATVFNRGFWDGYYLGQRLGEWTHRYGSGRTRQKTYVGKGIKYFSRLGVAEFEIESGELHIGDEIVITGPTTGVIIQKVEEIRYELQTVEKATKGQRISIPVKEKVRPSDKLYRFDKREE
Outline: (§1)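 Two-day P. gingivalis ATCC 33277 culture supernatant incubated with fluorescein-conjugated DQ type I collagen (stock 100 μg/mL) in TCNB buffer, compound final 0, 5, 25 or 100 μg/mL. Incubated 4 h in the dark at room temperature, then fluorescence read. Triplicates, mean ± SD.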

[2] = molecular target: Matrix metalloproteinase-9 (Homo sapiens) (UniProt P14780); assay: Inhibition of human MMP9 assessed as remaining activity at 5 ug/ml after 4 hrs by fluorimetric analysis relative to control
Outline: (§2)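 Active human recombinant MMP-9 (final 100 ng/mL) in TCNB buffer (50 mM Tris-HCl, 10 mM CaCl2, 150 mM NaCl, 0.05% Brij35, pH 7.5) with fluorescein-conjugated DQ gelatin (stock 1 mg/mL); compound final 0, 5, 25 or 100 μg/mL. Incubated 4 h at 37 °C in the dark; fluorescence at ex 490/em 520 nm.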

[3] = molecular target: Matrix metalloproteinase-9 (Homo sapiens) (UniProt P14780); assay: Inhibition of human MMP9 assessed as remaining activity at 25 ug/ml after 4 hrs by fluorimetric analysis relative to control; outline: as §2
[4] = molecular target: Matrix metalloproteinase-9 (Homo sapiens) (UniProt P14780); assay: Inhibition of human MMP9 assessed as remaining activity at 100 ug/ml after 4 hrs by fluorimetric analysis relative to control; outline: as §2
U-937 [5] = assay: Antiinflammatory activity in human U937 cells assessed as inhibition of LPS-induced TNFalpha secretion at 5 ug/ml after 24 hrs by ELISA relative to control; assay type: functional; conditions: U-937, 24 h
Outline: (§3)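 U937 monocytes differentiated with 10 ng/mL PMA for 48 h, then placed in RPMI-1% FBS. Pretreated 2 h with compound (0, 0.2, 1, 5 μg/mL), then stimulated with A. actinomycetemcomitans ATCC 29522 LPS (1 μg/mL) for 24 h. Cytokines and MMP-9 in supernatants measured by ELISA at 450 nm. Triplicates, two experiments, mean ± SD.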

U-937 [6] = assay: Antiinflammatory activity in human U937 cells assessed as inhibition of LPS-induced CCL5 secretion at 5 ug/ml after 24 hrs by ELISA relative to control; assay type: functional; outline: as §3
U-937 [7] = assay: Antiinflammatory activity in human U937 cells assessed as inhibition of LPS-induced of IL6 secretion at 5 ug/ml after 24 hrs by ELISA relative to control; assay type: functional; outline: as §3
U-937 [8] = assay: Antiinflammatory activity in human U937 cells assessed as inhibition of LPS-induced IL1-beta secretion at 5 ug/ml after 24 hrs by ELISA relative to control; assay type: functional; outline: as §3
U-937 [9] = assay: Antiinflammatory activity in human U937 cells assessed as inhibition of LPS-induced IL8 secretion at 5 ug/ml after 24 hrs by ELISA relative to control; assay type: functional; conditions: U-937, 24 h; outline: as §3
U-937 [10] = assay: Antiinflammatory activity in human U937 cells assessed as inhibition of LPS-induced IL8 secretion after 24 hrs by ELISA; assay type: functional, cell-based; outline: as §3
U-937 [11] = assay: Antiinflammatory activity in human U937 cells assessed as inhibition of LPS-induced TNFalpha secretion after 24 hrs by ELISA; assay type: functional, cell-based; outline: as §3
U-937 [12] = assay: Antiinflammatory activity in human U937 cells assessed as inhibition of LPS-induced CCL5 secretion after 24 hrs by ELISA; assay type: functional, cell-based; outline: as §3
U-937 [13] = assay: Antiinflammatory activity in human U937 cells assessed as inhibition of LPS-induced IL6 secretion after 24 hrs by ELISA; assay type: functional, cell-based; outline: as §3
U-937 [14] = assay: Antiinflammatory activity in human U937 cells assessed as inhibition of LPS-induced IL1-beta secretion after 24 hrs by ELISA; assay type: functional, cell-based; outline: as §3
U-937 [15] = assay: Antiinflammatory activity in human U937 cells assessed as inhibition of LPS-induced IL6 secretion at 0.2 ug/ml after 24 hrs by ELISA relative to control; assay type: functional, cell-based; outline: as §3
U-937 [16] = assay: Antiinflammatory activity in human U937 cells assessed as inhibition of LPS-induced IL1-beta secretion at 0.2 ug/ml after 24 hrs by ELISA relative to control; assay type: functional, cell-based; outline: as §3
U-937 [17] = assay: Cytotoxicity against human U937 cells assessed as loss of cell viability by MTT assay; assay type: cell-based
Outline: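 PMA-differentiated U937 macrophages exposed to LPS or compound (up to 5 μg/mL) under the 24 h stimulation protocol; viability checked by MTT assay.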

U-937 [18] = assay: Antiinflammatory activity in human U937 cells assessed as inhibition of LPS-induced MMP9 secretion at 5 ug/ml after 24 hrs by ELISA relative to control; assay type: functional; conditions: U-937, 24 h; outline: as §3
[19] = molecular target: Transcription factor p65 (Homo sapiens) (UniProt Q04206); assay: Inhibition of LPS-induced NF-kappaB p65 activation in human U937 cells at 5 ug/ml after 1 hr relative to control; assay type: cell-based; conditions: U-937
Outline: (§4)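 PMA-differentiated U937 macrophages pretreated with compound (5 μg/mL) for 1 h, then given LPS (1 μg/mL) for 1 h at 37 °C. Whole-cell extracts adjusted to 1 mg/mL protein. NF-κB p65 and AP-1 activation measured by TransAM kits; controls had no pretreatment.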

[20] = molecular target: Transcription factor Jun (Homo sapiens) (UniProt P05412); assay: Inhibition of LPS-induced AP-1 activation in human U937 cells at 5 ug/ml after 1 hr relative to control; assay type: cell-based; conditions: U-937; outline: as §4
Fusobacterium nucleatum [21] = assay: Antibacterial activity against Fusobacterium nucleatum ATCC 25586 by microdilution technique; assay type: functional, organism-based
Outline: (§5)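 Broth microdilution against each strain; MIC read as lowest concentration with no growth. Growth also expressed as percent of compound-free control (set to 100%). Triplicate assays, two independent experiments, mean ± SD; Student's t test, p < 0.01.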

Prevotella intermedia [22] = assay: Antibacterial activity against Prevotella intermedia ATCC 25611 by microdilution technique in presence of 1% fetal bovine serum; assay type: functional, organism-based
Outline: (§6)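 Broth microdilution growth assay, repeated in medium supplemented with 1% fetal bovine serum or with 10% unstimulated whole saliva.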

Porphyromonas gingivalis [23] = assay: Antibacterial activity against Porphyromonas gingivalis ATCC 33277 by microdilution technique in presence of 1% fetal bovine serum; assay type: functional, organism-based; outline: as §6
Fusobacterium nucleatum [24] = assay: Antibacterial activity against Fusobacterium nucleatum ATCC 25586 by microdilution technique in presence of 1% fetal bovine serum; assay type: functional, organism-based; outline: as §6
Prevotella intermedia [25] = assay: Antibacterial activity against Prevotella intermedia ATCC 25611 by microdilution technique in presence of 10% unstimulated whole salive; assay type: functional, organism-based; outline: as §6
Porphyromonas gingivalis [26] = assay: Antibacterial activity against Porphyromonas gingivalis ATCC 33277 by microdilution technique in presence of 10% unstimulated whole salive; assay type: functional, organism-based; outline: as §6
Fusobacterium nucleatum [27] = assay: Antibacterial activity against Fusobacterium nucleatum ATCC 25586 by microdilution technique in presence of 10% unstimulated whole salive; assay type: functional, organism-based; outline: as §6
Prevotella intermedia [28] = assay: Antibacterial activity against Prevotella intermedia ATCC 25611 assessed as growth inhibition at 5 ug/ml by microdilution technique relative to untreated control; assay type: functional; conditions: read-out: GI; outline: as §5
Prevotella intermedia [29] = assay: Antibacterial activity against Prevotella intermedia ATCC 25611 by microdilution technique; assay type: functional; outline: as §5
Prevotella intermedia [30] = assay: Bactericidal activity against Prevotella intermedia ATCC 25611 at 20 ug/ml by microdilution technique; assay type: functional, organism-based
Outline: (§7)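 MBC: aliquots from wells without visible growth spread on agar plates and incubated five days under appropriate conditions; MBC is the lowest concentration giving no colonies.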

Porphyromonas gingivalis [31] = assay: Antibacterial activity against Porphyromonas gingivalis ATCC 33277 by microdilution technique; assay type: functional; outline: as §5
Porphyromonas gingivalis [32] = assay: Bactericidal activity against Porphyromonas gingivalis ATCC 33277 at 40 ug/ml by microdilution technique; assay type: functional, organism-based; outline: as §7
Fusobacterium nucleatum [33] = assay: Antibacterial activity against Fusobacterium nucleatum ATCC 25586 at 40 ug/ml assessed as growth inhibition by microdilution technique relative to untreated control; assay type: functional; conditions: read-out: GI; outline: as §5
[34] = molecular target: T1, Collagenase (Porphyromonas gingivalis); assay: Inhibition of Porphyromonas gingivalis ATCC 33277 collagenase assessed as remaining activity at 5 ug/ml after 4 hrs by fluorimetric analysis relative to control; outline: as §1
[35] = molecular target: T1, Collagenase (Porphyromonas gingivalis); assay: Inhibition of Porphyromonas gingivalis ATCC 33277 collagenase assessed as remaining activity at 25 ug/ml after 4 hrs by fluorimetric analysis relative to control; outline: as §1
[36] = molecular target: T1, Collagenase (Porphyromonas gingivalis); assay: Inhibition of Porphyromonas gingivalis ATCC 33277 collagenase assessed as remaining activity at 100 ug/ml after 4 hrs by fluorimetric analysis relative to control; outline: as §1
Prevotella intermedia [37] = assay: Antibacterial activity against Prevotella intermedia ATCC 25611 at 40 ug/ml assessed as growth inhibition by microdilution technique relative to untreated control; assay type: functional; conditions: read-out: GI; outline: as §5

Chain of Matrix metalloproteinase-9 (Homo sapiens) (P14780 whole entry): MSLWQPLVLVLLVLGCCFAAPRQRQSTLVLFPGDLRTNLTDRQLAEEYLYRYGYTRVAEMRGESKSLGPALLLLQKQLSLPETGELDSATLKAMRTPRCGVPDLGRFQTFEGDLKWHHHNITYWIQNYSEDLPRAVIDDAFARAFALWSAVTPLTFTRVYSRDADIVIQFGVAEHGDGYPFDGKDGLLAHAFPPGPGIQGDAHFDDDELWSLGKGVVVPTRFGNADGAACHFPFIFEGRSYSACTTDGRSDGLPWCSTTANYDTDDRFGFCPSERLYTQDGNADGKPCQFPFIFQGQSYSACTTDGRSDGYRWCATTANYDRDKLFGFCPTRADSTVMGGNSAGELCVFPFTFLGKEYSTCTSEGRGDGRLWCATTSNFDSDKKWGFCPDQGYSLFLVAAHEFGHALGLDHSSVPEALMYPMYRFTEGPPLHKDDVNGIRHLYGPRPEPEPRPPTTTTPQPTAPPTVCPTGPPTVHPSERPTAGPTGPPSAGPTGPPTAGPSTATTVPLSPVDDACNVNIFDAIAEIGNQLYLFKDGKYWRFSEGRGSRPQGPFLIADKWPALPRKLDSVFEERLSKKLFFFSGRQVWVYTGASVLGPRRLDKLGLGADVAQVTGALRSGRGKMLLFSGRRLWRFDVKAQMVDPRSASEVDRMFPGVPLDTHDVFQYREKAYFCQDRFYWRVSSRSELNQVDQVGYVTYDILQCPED
Chain of Transcription factor Jun (Homo sapiens) (P05412 whole entry): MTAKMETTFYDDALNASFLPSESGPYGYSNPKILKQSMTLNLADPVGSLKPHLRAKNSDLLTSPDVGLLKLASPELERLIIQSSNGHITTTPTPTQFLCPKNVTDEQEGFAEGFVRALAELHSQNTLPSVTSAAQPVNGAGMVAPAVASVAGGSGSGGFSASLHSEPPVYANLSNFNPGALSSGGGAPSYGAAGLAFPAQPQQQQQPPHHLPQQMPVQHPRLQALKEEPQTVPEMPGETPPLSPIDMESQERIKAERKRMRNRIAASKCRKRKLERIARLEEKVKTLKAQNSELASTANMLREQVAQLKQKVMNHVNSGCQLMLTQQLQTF
Chain of Transcription factor p65 (Homo sapiens) (Q04206 whole entry): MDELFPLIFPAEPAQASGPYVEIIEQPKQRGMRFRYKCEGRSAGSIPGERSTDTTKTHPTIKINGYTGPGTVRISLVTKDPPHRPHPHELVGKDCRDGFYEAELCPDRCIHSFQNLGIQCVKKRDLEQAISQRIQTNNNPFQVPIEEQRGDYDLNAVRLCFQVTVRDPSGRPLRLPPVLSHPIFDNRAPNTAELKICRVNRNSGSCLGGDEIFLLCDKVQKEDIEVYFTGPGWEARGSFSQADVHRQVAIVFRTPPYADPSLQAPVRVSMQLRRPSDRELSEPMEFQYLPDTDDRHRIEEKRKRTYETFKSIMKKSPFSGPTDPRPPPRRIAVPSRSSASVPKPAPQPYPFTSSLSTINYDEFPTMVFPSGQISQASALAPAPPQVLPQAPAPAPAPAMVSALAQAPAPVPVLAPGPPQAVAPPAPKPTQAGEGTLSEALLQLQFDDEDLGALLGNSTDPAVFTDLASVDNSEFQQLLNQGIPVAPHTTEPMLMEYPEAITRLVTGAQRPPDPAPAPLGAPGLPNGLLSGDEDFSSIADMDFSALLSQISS

In the case of O=C(/C=C/c1ccc(O)cc1)c1ccc(O)cc1O [ISOLIQUIRITIGENIN], the inhibition [1] is reported as 52%, the Activity [2] is reported as 97% and the Activity [3] is reported as 91%. For the same compound, the Activity [4] was 67%, the inhibition at 5 µg/mL (U-937 [5]) was 87% and the inhibition (U-937 [6]) was “Active”. For the same compound, the inhibition (U-937 [7]) was “Active”, the inhibition (U-937 [8]) was “Active” and the inhibition at 5 µg/mL (U-937 [9]) was 34%. The inhibition (U-937 [10]) was “Dose-dependent effect”, the inhibition (U-937 [11]) was “Dose-dependent effect” and the inhibition (U-937 [12]) was “Dose-dependent effect”. The inhibition (U-937 [13]) was “Dose-dependent effect”, the inhibition (U-937 [14]) was “Dose-dependent effect” and the inhibition (U-937 [15]) was “Active”. The inhibition (U-937 [16]) was “Active”, the Activity (U-937 [17]) was “Non-toxic” and the inhibition at 5 µg/mL (U-937 [18]) was 89%. For the same compound, the inhibition [19] was “Active”, the inhibition [20] was “Active” and the Activity (Fusobacterium nucleatum [21]) was “Dose-dependent effect”. The Activity (Prevotella intermedia [22]) was “Active”, the Activity (Porphyromonas gingivalis [23]) was “Active” and the Activity (Fusobacterium nucleatum [24]) was “Active”. For the same compound, the Activity (Prevotella intermedia [25]) was “Active”, the Activity (Porphyromonas gingivalis [26]) was “Active” and the Activity (Fusobacterium nucleatum [27]) was “Active”. The inhibition of growth at 5 µg/mL (Prevotella intermedia [28]) was 58%, the Activity (Prevotella intermedia [29]) was “Dose-dependent effect” and the MIC (Prevotella intermedia [29]) was 10 µg/mL (≈ 39 µM). The inhibition (Prevotella intermedia [30]) was “Active”, the Activity (Porphyromonas gingivalis [31]) was “Dose-dependent effect” and the MIC (Porphyromonas gingivalis [31]) was 40 µg/mL (≈ 156 µM). The inhibition (Porphyromonas gingivalis [32]) was “inactive”, the inhibition of growth at 40 µg/mL (Fusobacterium nucleatum [33]) was 70% and the Activity [34] was 82%. For the same compound, the Activity [35] was 78% and the Activity [36] was 48%.

O=C1C[C@@H](c2ccc(O)cc2)Oc2cc(O)ccc21 [LIQUIRTIGENIN] gave an inhibition [1] of 21%, an Activity [2] of 95% and an Activity [3] of 95%. The Activity [4] was 87%, the inhibition at 5 µg/mL (U-937 [5]) was 17% and the inhibition at 5 µg/mL (U-937 [6]; U-937, 24 h) was 24%. It also gave an inhibition at 5 µg/mL (U-937 [7]; U-937, 24 h) of 23%, an inhibition at 5 µg/mL (U-937 [8]; U-937, 24 h) of 34% and an inhibition at 5 µg/mL (U-937 [9]) of 11%. The Activity (U-937 [17]) was “Non-toxic”, the inhibition at 5 µg/mL (U-937 [18]) was 24% and the inhibition [19] was 39%. For the same compound, the inhibition [20] was 20%, the Activity (Prevotella intermedia [22]) was “Active” and the Activity (Prevotella intermedia [25]) was “Active”. For the same compound, the inhibition of growth at 40 µg/mL (Prevotella intermedia [37]) was 85%, the Activity [34] was 83% and the Activity [35] was 82%. It also gave an Activity [36] of 79%.
